From ChEMBL document CHEMBL1153467, “Synthesis and biological evaluation of imidazole derivatives as novel NOP/ORL1 receptor antagonists: exploration and optimization of alternative pyrazole structure” (Bioorg Med Chem Lett, 2009)
pIC50: −log10 of the molar value.

Key:
[1] = biological target: T1, Nociceptin receptor (Homo sapiens, UniProt P41146); test: Antagonist activity at human cloned ORL1 receptor expressed in CHO cells assessed as inhibition of nociceptin/orphanin FQ-stimulated [35S]GTPgammaS binding; assay type: functional, cell-based
How it was run: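 Functional antagonism measured by stimulation of [³⁵S]GTPγS binding to membranes from CHO cells expressing ORL1, run per an earlier published protocol.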

[2] = biological target: T1, Nociceptin receptor; test: Displacement of [125I]Tyr14-nociceptin from human ORL1 receptor expressed in CHO cells; assay type: cell-based
How it was run: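 Competition binding to human ORL1 receptors transfected into CHO cells, with [¹²⁵I][Tyr¹⁴]nociceptin as radioligand; values given as IC₅₀.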

[3] = system: MDR1 (human); test: Apparent permeability across pig L-MDR1 cells overexpressing human MDR1; assay type: ADME, cell-based, Sus scrofa; conditions: LLC-PK1
How it was run: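 P-gp transporter efflux assay: apparent permeability (Papp) reported in 10⁻⁶ cm/s; efflux expressed as the B–A/A–B ratio, with ratio accuracy considered compromised when Papp <10.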

[4] = biological target: T1, Nociceptin receptor; test: Displacement of [125I]Tyr14-nociceptin from human ORL1 receptor expressed in CHO cells at 1 uM; assay type: cell-based
How it was run: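 Same radioligand displacement at human ORL1 in CHO cells ([¹²⁵I][Tyr¹⁴]nociceptin), but reported as % inhibition of binding at a single 1 μM test concentration.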

[5] = biological target: Voltage-gated inwardly rectifying potassium channel KCNH2 (Homo sapiens, UniProt Q12809); test: Displacement of [35S]MK499 from human ERG expressed in HEK293 cells overexpressing Ikr channel protein; assay type: cell-based
[6] = Efflux ratio of permeability from basolateral to apical side over apical to basolateral side in pig L-MDR1 cells overexpressing human MDR1
[7] = Half life in rat at 1 mg/kg, iv; assay type: ADME, organism-based; design: dose 1 mg/kg, route intravenous; conditions: in vivo
[8] = Oral bioavailability in rat at 3 mg/kg; assay type: ADME, organism-based; conditions: in vivo
[9] = Metabolic stability in human liver microsomes at 1 uM after 30 mins; assay type: ADME, Microsome; conditions: read-out: Stability
How it was run: (§1)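 Parent compound at 1 μM was incubated with human or rat liver microsomes (0.25 mg protein/ml) for 30 min at 37 °C; stability was read out as % parent remaining.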

[10] = Metabolic stability in rat liver microsomes at 1 uM after 30 mins; assay type: ADME, Microsome; conditions: read-out: Stability; how it was run: as §1
[11] = Clearance in rat at 1 mg/kg, iv; assay type: ADME, organism-based; design: dose 1 mg/kg, route intravenous; conditions: in vivo

T1 sequence (P41146 whole entry): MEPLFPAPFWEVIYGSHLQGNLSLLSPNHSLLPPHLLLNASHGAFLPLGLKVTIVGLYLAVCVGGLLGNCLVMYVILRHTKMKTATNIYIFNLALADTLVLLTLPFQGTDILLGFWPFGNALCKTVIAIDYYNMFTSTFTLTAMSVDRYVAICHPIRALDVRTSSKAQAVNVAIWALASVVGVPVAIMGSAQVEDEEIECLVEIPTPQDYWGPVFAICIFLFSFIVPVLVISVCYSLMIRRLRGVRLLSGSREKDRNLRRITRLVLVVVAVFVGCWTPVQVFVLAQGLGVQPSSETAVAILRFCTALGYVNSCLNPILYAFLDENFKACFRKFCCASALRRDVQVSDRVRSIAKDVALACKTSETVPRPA
Sequence of Voltage-gated inwardly rectifying potassium channel KCNH2 (Q12809 whole entry): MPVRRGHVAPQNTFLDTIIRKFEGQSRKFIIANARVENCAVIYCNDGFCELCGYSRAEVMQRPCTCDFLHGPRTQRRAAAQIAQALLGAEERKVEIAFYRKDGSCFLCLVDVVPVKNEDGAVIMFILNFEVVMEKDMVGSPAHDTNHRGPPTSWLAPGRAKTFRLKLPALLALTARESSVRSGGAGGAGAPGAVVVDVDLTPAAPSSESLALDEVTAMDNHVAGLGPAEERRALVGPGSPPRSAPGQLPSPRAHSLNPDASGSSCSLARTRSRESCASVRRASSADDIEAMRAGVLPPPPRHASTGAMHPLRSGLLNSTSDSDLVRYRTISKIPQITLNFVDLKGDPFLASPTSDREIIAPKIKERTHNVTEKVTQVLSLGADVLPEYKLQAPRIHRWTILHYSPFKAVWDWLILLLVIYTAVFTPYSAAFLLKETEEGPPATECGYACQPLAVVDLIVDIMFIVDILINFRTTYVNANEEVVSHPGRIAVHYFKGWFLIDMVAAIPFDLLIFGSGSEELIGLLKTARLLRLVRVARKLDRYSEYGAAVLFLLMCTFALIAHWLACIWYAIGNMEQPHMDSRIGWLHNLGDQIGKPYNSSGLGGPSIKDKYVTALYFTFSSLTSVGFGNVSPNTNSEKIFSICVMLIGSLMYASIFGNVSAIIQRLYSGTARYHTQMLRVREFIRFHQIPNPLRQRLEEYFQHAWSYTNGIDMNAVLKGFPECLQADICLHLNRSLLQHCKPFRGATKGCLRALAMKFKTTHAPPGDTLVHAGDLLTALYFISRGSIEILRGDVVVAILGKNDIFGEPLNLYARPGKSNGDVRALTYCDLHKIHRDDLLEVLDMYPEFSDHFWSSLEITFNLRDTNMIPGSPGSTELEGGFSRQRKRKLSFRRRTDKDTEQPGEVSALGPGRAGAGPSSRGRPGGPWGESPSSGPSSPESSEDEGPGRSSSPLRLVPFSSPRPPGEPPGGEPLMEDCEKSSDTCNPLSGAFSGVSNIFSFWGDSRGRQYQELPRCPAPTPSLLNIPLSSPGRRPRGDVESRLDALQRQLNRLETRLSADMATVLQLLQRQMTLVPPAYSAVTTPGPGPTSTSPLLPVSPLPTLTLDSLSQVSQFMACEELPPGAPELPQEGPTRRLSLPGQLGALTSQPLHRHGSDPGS

COCCc1nc(CN[C@H]2CC[C@@H](F)C2)n(C(C)C)c1-c1ccc(Cl)cc1
pIC50 [1]: 8.25
pIC50 [2]: 8.12
Papp [3]: 28.6 ×10⁻⁶ cm/s

Clc1ccc(-c2sc(CNC3CCCC3)nc2-c2ccc(Cl)cc2Cl)cc1
inhibition [4]: 7%
pIC50 [2]: < 6.00

FC(F)(F)Cn1c(CNC2CCCC2)nc(-c2ccc(Cl)cc2Cl)c1-c1ccc(Cl)cc1
inhibition [4]: 32%
pIC50 [2]: < 6.00

Cc1c(CNC2CCCC2)oc(-c2ccc(Cl)cc2Cl)c1-c1ccc(Cl)cc1
inhibition [4]: 25%
pIC50 [2]: < 6.00

FCC(CF)n1c(CNC2CCCC2)nc(-c2ccc(Cl)cc2Cl)c1-c1ccc(Cl)cc1
pIC50 [2]: 7.02

Cn1c(CNC2CCCC2)nnc1-c1cc(F)cc(F)c1
inhibition [4]: 19%
pIC50 [2]: < 6.00

Clc1ccc(-c2oc(CNC3CCCC3)nc2-c2ccc(Cl)cc2Cl)cc1
inhibition [4]: 28%
pIC50 [2]: < 6.00

Clc1ccc(-c2c(-c3ccc(Cl)cc3Cl)nc(CNC3CCCC3)n2C2CCCC2)cc1
inhibition [4]: 43%
pIC50 [2]: < 6.00

Cc1ccc(-n2c(-c3ncccc3Cl)nc(CN[C@H]3CC[C@@H](F)C3)c2C(C)C)cn1
pIC50 [1]: 8.64
pIC50 [5]: 4.82
Ratio [6]: 21.8
pIC50 [2]: 8.85
Papp [3]: 24.1 ×10⁻⁶ cm/s

Clc1ccc(-c2c(-c3ccc(Cl)cc3Cl)nc(CNC3CCCC3)n2C2CCCCC2)cc1
inhibition [4]: 48%
pIC50 [2]: < 6.00

Cc1ccc(-n2c(-c3ncccc3Cl)nc(CNC3CCCC3)c2C)cn1
pIC50 [2]: 7.59

Clc1ccc(-c2nc(CNC3CCCC3)nn2-c2ccc(Cl)cc2Cl)cc1
inhibition [4]: 48%
pIC50 [2]: < 6.00

CC(C)Cn1c(CNC2CCCC2)nc(-c2ccc(Cl)cc2Cl)c1-c1ccc(Cl)cc1
pIC50 [2]: 6.27

CCn1c(CNC2CCCC2)nc(-c2ccc(Cl)cc2Cl)c1-c1ccc(Cl)cc1
pIC50 [2]: 6.80

Cc1c(CNC2CCCC2)cc(-c2ccc(Cl)cc2Cl)n1-c1ccc(Cl)cc1
pIC50 [2]: 6.70

Clc1ccc(-c2cc(CNC3CCCC3)nn2-c2ccc(Cl)cc2Cl)cc1
pIC50 [2]: 6.89

CCC(CC)n1c(CNC2CCCC2)nc(-c2ccc(Cl)cc2Cl)c1-c1ccc(Cl)cc1
pIC50 [2]: 6.80

Cc1ccc(-n2c(-c3ncccc3Cl)nc(CNC3CCCC3)c2C(C)C)cn1
pIC50 [1]: 8.02
pIC50 [5]: 5.00
Ratio [6]: 22.9
pIC50 [2]: 8.33
Papp [3]: 25 ×10⁻⁶ cm/s

CCc1c(CN[C@H]2CC[C@@H](F)C2)nc(-c2ncccc2Cl)n1-c1ccc(C)nc1
half-life [7]: 30 min
pIC50 [1]: 8.64
bioavailability [8]: 10%
pIC50 [5]: 4.82
Ratio [6]: 19.7
remaining at 0.5 h, 1 µM [9]: 85%
remaining at 0.5 h, 1 µM [10]: 82%
pIC50 [2]: 8.49
Papp [3]: 20.6 ×10⁻⁶ cm/s
clearance [11]: 114 mL/min/kg

Cc1nn(-c2ccccc2)c(C)c1CNC1CCCC1
inhibition [4]: 44%
pIC50 [2]: < 6.00

Cn1c(CNC2CCCC2)nc(-c2ccc(Cl)cc2Cl)c1-c1ccc(Cl)cc1
pIC50 [2]: 6.28

CC(C)n1c(CNC2CCCC2)nc(-c2ccc(Cl)cc2Cl)c1-c1ccc(Cl)cc1
pIC50 [2]: 7.48

Cn1c(CNC2CCCC2)nc(-c2ccc(Cl)cc2)c1-c1ccc(Cl)cc1Cl
pIC50 [2]: 6.07

Clc1ccc(-c2nc(CNC3CCCC3)cn2-c2ccc(Cl)cc2Cl)cc1
pIC50 [2]: 6.21

FCCn1c(CNC2CCCC2)nc(-c2ccc(Cl)cc2Cl)c1-c1ccc(Cl)cc1
pIC50 [2]: 6.80

Cc1nc(CN[C@H]2CC[C@@H](F)C2)c(C(C)C)n1-c1cc(F)cc(F)c1
pIC50 [1]: 8.35
pIC50 [5]: 4.47
Ratio [6]: 3.2
pIC50 [2]: 8.07
Papp [3]: 34 ×10⁻⁶ cm/s

Cc1ccc(-n2c(-c3ncccc3Cl)nc(CN[C@H]3CC[C@@H](F)C3)c2C)cn1
pIC50 [1]: 8.43
pIC50 [2]: 8.04
Papp [3]: 16.8 ×10⁻⁶ cm/s

Cc1c(CNC2CCCC2)nnn1-c1ccc(F)c(F)c1
inhibition [4]: 40%
pIC50 [2]: < 6.00

Clc1ccc(-c2c(-c3ccc(Cl)cc3Cl)nc(CNC3CCCC3)n2C2CC2)cc1
pIC50 [2]: 6.72

Cc1nc(CNC2CCCC2)n(C(C)C)c1-c1ccc(Cl)cc1
pIC50 [5]: 5.49
Ratio [6]: 1
pIC50 [2]: 7.96
Papp [3]: 18.2 ×10⁻⁶ cm/s

Clc1ccc(-c2c(-c3ccc(Cl)cc3Cl)nc(CNC3CCCC3)n2C2CCC2)cc1
pIC50 [2]: 6.28

Cc1c(CNC2CCCC2)nc(-c2ccc(Cl)cc2Cl)n1-c1ccc(Cl)cc1
pIC50 [2]: 7.55

CC(C)(C)n1c(CNC2CCCC2)nc(-c2ccc(Cl)cc2Cl)c1-c1ccc(Cl)cc1
inhibition [4]: 26%
pIC50 [2]: < 6.00

FC(F)Cn1c(CNC2CCCC2)nc(-c2ccc(Cl)cc2Cl)c1-c1ccc(Cl)cc1
pIC50 [2]: 6.30
